For 16 molecules, IC50 and pIC50 results are on record in ChEMBL document CHEMBL4325879, “Optimization of substituted cinnamic acyl sulfonamide derivatives as tubulin polymerization inhibitors with anticancer activity” (Bioorg Med Chem Lett, 2018).

One test concerns the target Tubulin (Bos taurus, UniProt Q6B856+Q862L2+Q862F3). The test is described as follows: Inhibition of bovine brain tubulin polymerization after 20 mins in presence of GTP by spectrophotometric analysis.
In another test the test system is MCF7. The test is described as follows: Antiproliferative activity against human MCF7 cells after 48 hrs by MTT assay. Format: functional, cell-based. As to conditions: MCF7, 48 h. An outline of the steps: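 MCF-7 human breast cancer cells exposed to compounds for 48 h. Cytotoxicity read by MTT assay. IC50 taken as the concentration giving 50% inhibition of cell growth.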
For orientation: Formazan colour is commonly taken as a measure of viable cells.

Values after ≈ are worked out from the molar mass of the structure shown.

On to `O=C(/C=C/c1ccc2c(c1)OCO2)NS(=O)(=O)c1ccc(Br)cc1`, for which, at Tubulin, the half-maximal inhibitory concentration (IC50) (commonly the concentration needed to halve the response being measured) worked out at 51.59 µM and the pIC50 (as a rule, the negative decadic logarithm of the IC50, by convention in mol/L) came out at 4.288. In addition, the IC50 in the test with MCF7 is 89 µg/mL (≈ 217 µM).
The matching figures for `O=C(/C=C/c1ccc2c(c1)OCCO2)NS(=O)(=O)c1ccc(Cl)cc1`: 87.92 µM, 4.056 and 51.3 µg/mL (≈ 135 µM).
On to `O=C(/C=C/c1ccc2c(c1)OCCO2)NS(=O)(=O)c1ccccc1`, for which, at Tubulin, the IC50 was 5.47 µM and the pIC50 is 5.262. This molecule returned an IC50 in the test on MCF7 of 2.16 µg/mL (≈ 6.25 µM).
As for `O=C(/C=C/c1ccc2c(c1)OCCCO2)NS(=O)(=O)c1ccc(F)cc1`, the IC50 was > 100 µM on Tubulin and > 100 µg/mL in the test with MCF7.
The like results for `Cc1ccc(S(=O)(=O)NC(=O)/C=C/c2ccc3c(c2)OCCCO3)cc1` were, in that order, > 100 µM and > 100 µg/mL.
On to `O=C(/C=C/c1ccc2c(c1)OCO2)NS(=O)(=O)c1ccc(Cl)cc1`, for which, on Tubulin, the IC50 amounted to 94.72 µM and the pIC50 was determined as 4.024. Besides, in the test with MCF7, the IC50 is 47.3 µg/mL (≈ 129 µM).
The like results for `O=C(/C=C/c1ccc2c(c1)OCCCO2)NS(=O)(=O)c1ccccc1` were, in that order, 49.01 µM, 4.31 and 53.9 µg/mL (≈ 150 µM).
With `O=C(/C=C/c1ccc2c(c1)OCCCO2)NS(=O)(=O)c1ccc(Cl)cc1`, the IC50 on Tubulin was > 100 µM; in the test with MCF7 it was > 100 µg/mL.
Turning to `O=C(/C=C/c1ccc2c(c1)OCCO2)NS(=O)(=O)c1ccc(F)cc1`, at Tubulin, the IC50 turned out to be 27.46 µM and the pIC50 is listed as 4.562. Also, in the test on MCF7, 52.1 µg/mL (≈ 143 µM) corresponded to half-maximal inhibition (IC50).
Regarding `O=C(/C=C/c1ccc2c(c1)OCO2)NS(=O)(=O)c1ccccc1`, the IC50 was determined as 0.88 µM at Tubulin and 0.17 µg/mL (≈ 0.513 µM) with MCF7. Also, at Tubulin, the pIC50 worked out at 6.056.
The like results for `O=C(/C=C/c1ccc2c(c1)OCO2)NS(=O)(=O)c1ccc(F)cc1` were, in that order, 76.9 µM, 74 µg/mL (≈ 212 µM) and 4.114.
Regarding `O=C(/C=C/c1ccc2c(c1)OCCCO2)NS(=O)(=O)c1ccc(Br)cc1`, the figures for the IC50 on Tubulin and with MCF7 were > 100 µM and > 100 µg/mL, respectively.
`Cc1ccc(S(=O)(=O)NC(=O)/C=C/c2ccc3c(c2)OCO3)cc1`: at Tubulin, the IC50 is 40.85 µM and the pIC50 is given as 4.389. Moreover, the midpoint of inhibition in the test with MCF7, the IC50, lay at 48.9 µg/mL (≈ 142 µM).
As for `O=C(/C=C/c1ccc2c(c1)OCCO2)NS(=O)(=O)c1ccc(Br)cc1`, the results for the IC50 on Tubulin and in the test with MCF7 were > 100 µM and > 100 µg/mL, respectively.
For the molecule `Cc1ccc(S(=O)(=O)NC(=O)/C=C/c2ccc3c(c2)OCCO3)cc1`, the IC50 was 93.33 µM on Tubulin and > 100 µg/mL with MCF7. Also, the pIC50 on Tubulin came to 4.03.
As for `COc1cc2c(c(OC)c1OC)-c1ccc(OC)c(=O)cc1[C@@H](NC(C)=O)CC2` [COLCHICINE], inhibition in the test with MCF7 was half-maximal at 0.33 µg/mL (≈ 0.826 µM) (IC50).
